ChEMBL document CHEMBL1154384, “New classes of potent and bioavailable human renin inhibitors” (Bioorg Med Chem Lett, 2009)

Key:
Renin [1] = target: T1, Renin (Homo sapiens, UniProt P00797); assay: Inhibition of human rennin in buffer assessed as accumulation of angiotensin 1 using human tetradecapeptide by immunoassay
T1 sequence (P00797 whole entry): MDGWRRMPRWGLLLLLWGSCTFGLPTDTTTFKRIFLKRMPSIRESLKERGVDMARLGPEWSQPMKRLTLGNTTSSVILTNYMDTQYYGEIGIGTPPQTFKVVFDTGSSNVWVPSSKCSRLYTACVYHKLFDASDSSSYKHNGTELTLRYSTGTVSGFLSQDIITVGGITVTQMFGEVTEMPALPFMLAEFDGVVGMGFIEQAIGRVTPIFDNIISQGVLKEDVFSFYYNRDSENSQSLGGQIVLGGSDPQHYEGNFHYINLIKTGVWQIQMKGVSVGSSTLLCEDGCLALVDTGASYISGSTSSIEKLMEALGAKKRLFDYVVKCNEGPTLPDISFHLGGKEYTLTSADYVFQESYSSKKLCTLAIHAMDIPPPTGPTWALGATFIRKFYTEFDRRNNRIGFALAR

[2] = Oral bioavailability in Wistar rat at 10 mg/kg; type: ADME, organism-based; settings: in vivo
Renin [3] = target: T1, Renin; assay: Inhibition of human rennin in human plasma assessed as accumulation of angiotensin 1 using human tetradecapeptide by immunoassay; type: cell-free
Cytochrome P450 3A4 = Cytochrome P450 3A4 (Homo sapiens, UniProt P08684); assay: Inhibition of CYP3A4; type: ADME
[4] = Dissociation constant, pKa of the compound; type: physicochemical
Summary of the method: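 pKa of the template's secondary amine, measured experimentally. Compounds poorly soluble in water in their neutral form were measured in solvent mixtures, so their values could only be estimated.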

Cytochrome P450 3A4, sequence (P08684 whole entry): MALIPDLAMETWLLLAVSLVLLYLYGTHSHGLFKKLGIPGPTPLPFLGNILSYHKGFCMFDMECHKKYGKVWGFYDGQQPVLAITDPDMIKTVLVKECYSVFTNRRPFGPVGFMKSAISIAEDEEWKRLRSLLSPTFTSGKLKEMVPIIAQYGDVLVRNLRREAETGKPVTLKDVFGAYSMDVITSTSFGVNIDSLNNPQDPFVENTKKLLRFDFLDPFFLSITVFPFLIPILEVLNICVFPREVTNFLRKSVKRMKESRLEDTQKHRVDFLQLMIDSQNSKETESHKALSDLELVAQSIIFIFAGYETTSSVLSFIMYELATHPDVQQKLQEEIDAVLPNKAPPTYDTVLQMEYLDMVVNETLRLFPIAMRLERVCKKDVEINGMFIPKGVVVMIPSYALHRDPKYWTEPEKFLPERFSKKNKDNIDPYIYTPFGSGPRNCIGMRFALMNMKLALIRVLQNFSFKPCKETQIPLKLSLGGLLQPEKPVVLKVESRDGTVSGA

| Structure (SMILES) | IC50 (Renin [1]) [nM] | bioavailability [2] [%] | IC50 (Renin [3]) [nM] | IC50 (Cytochrome P450 3A4) [nM] | pKa [4] |
| --- | --- | --- | --- | --- | --- |
| O=C(C1=C(c2ccc(CCCOc3c(F)ccc(F)c3Cl)cc2)C[C@H]2CS(=O)(=O)C[C@H]1N2)N(Cc1cccc(Cl)c1Cl)C1CC1 | 6.4 | – | – | – | – |
| COc1cccc(CN(C(=O)C2=C(c3ccc(CCCOc4c(F)ccc(F)c4Cl)cc3)C[C@H]3C[S+]([O-])C[C@H]2N3)C2CC2)c1C (some centres undefined) | 64 | – | – | – | – |
| COc1cccc(CN(C(=O)C2=C(c3ccc(CCCOc4c(F)ccc(F)c4Cl)cc3)C(F)(F)CNC2)C2CC2)c1C | 330 | 10 | – | – | – |
| COc1cccc(CN(C(=O)C2=C(c3ccc(CCCOc4c(F)ccc(F)c4Cl)cc3)C(C)(C)CNC2)C2CC2)c1C | 170 | 10 | 7400 | – | – |
| O=C(C1=C(c2ccc(CCCOc3c(F)ccc(F)c3Cl)cc2)C[C@H]2CC[C@H]1N2)N(Cc1cccc(Cl)c1Cl)C1CC1 | 0.55 | – | 47 | 1900 | – |
| COc1cccc(CN(C(=O)C2=C(c3ccc(CCCOc4c(F)ccc(F)c4Cl)cc3)C[C@H]3CNC[C@H]2N3)C2CC2)c1C | 1.37 | – | 54 | – | 3.6 |
| COc1cccc(CN(C(=O)C2=C(c3ccc(CCCOc4c(F)ccc(F)c4Cl)cc3)C3(CC3)CNC2)C2CC2)c1C | 210 | 10 | 7400 | – | – |
| COc1cccc(CN(C(=O)C2=C(c3ccc(CCCOc4c(F)ccc(F)c4Cl)cc3)CCNC2)C2CC2)c1C | 2 | 10 | 87 | – | – |
| O=C(C1=C(c2ccc(CCCOc3c(F)ccc(F)c3Cl)cc2)C(F)(F)CNC1)N(Cc1cccc(Cl)c1Cl)C1CC1 | 800 | 10 | – | – | – |
| Cc1cc(Cl)c(OCCOc2ccc(C3=C(C(=O)N(Cc4cccc(Cl)c4Cl)C4CC4)CNCC3)cc2)c(Cl)c1 | – | 10 | – | – | – |
| O=C(C1=C(c2ccc(CCCOc3c(F)ccc(F)c3Cl)cc2)C2(CC2)CNC1)N(Cc1cccc(Cl)c1Cl)C1CC1 | 34 | 10 | 4000 | – | – |
| O=C(C1=C(c2ccc(CCCOc3c(F)ccc(F)c3Cl)cc2)C[C@H]2COC[C@H]1N2)N(Cc1cccc(Cl)c1Cl)C1CC1 | 0.68 | – | 55 | – | 6.5 |
| O=C(C1=C(c2ccc(CCCOc3c(F)ccc(F)c3Cl)cc2)C[C@H]2CNC[C@H]1N2)N(Cc1cccc(Cl)c1Cl)C1CC1 | 0.4 | – | 36 | – | 8.2 |
| CC1(C)CNCC(C(=O)N(Cc2cccc(Cl)c2Cl)C2CC2)=C1c1ccc(CCCOc2c(F)ccc(F)c2Cl)cc1 | 31 | 10 | 2000 | – | – |
| O=C(C1=C(c2ccc(CCCOc3c(F)ccc(F)c3Cl)cc2)C[C@H]2CCC[C@H]1N2)N(Cc1cccc(Cl)c1Cl)C1CC1 | 1.1 | – | 113 | – | – |
| COc1cccc(CN(C(=O)C2=C(c3ccc(CCCOc4c(F)ccc(F)c4Cl)cc3)C[C@H]3CCC[C@H]2N3)C2CC2)c1C | 0.92 | – | 101 | – | – |
| COc1cccc(CN(C(=O)C2=C(c3ccc(CCCOc4c(F)ccc(F)c4Cl)cc3)C[C@H]3CC[C@H]2N3)C2CC2)c1C | 0.74 | – | 43 | – | – |
| O=C(C1=C(c2ccc(CCCOc3cc(F)ccc3Br)cc2)CCNC1)N(Cc1ccccc1Cl)C1CC1 | – | 10 | – | – | – |
| O=C(C1=C(c2ccc(CCCOc3c(F)ccc(F)c3Cl)cc2)CCNC1)N(Cc1cccc(Cl)c1Cl)C1CC1 | 1.2 | 10 | 53 | 1300 | – |
| COc1cccc(CN(C(=O)C2=C(c3ccc(CCCOc4c(F)ccc(F)c4Cl)cc3)C[C@H]3COC[C@H]2N3)C2CC2)c1C | 0.49 | – | 42 | 1000 | 6.5 |
